# ABHD5 PLIN5 PPI = ABHD5-PLIN5 protein interaction inhibition; Q00G26+Q8WTS1; Split G. princeps luciferase complementation, luminescence, 4 h; inhibition, % at 4 µM; 360,000 tested, 0.78% active; AID 602281;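 active means inhibition above the mean inhibition across every tested compound plus 3 SD, cut at about 22% in these data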;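 further: 0% = DMSO only wells and the 100% control is not disclosed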
# UPR XBP1 act = adaptive UPR (XBP1) activation | CHO-XBP1 luciferase reporter, IRE1-XBP1 UPR activation, luminescence; percent of tunicamycin response, DMSO as zero | activation, % at 20 µM | 330,000 tested, 0.33% active | AID 463104;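 active means versus positive control, 20 µM dose yields 30% or more activation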;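 further: 100% = tunicamycin at 10 µg/mL and 0% = DMSO only wells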
#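 assay system = CHO-XBP1 luciferase reporter cells | amount = 1000 cells/well | buffer or medium = F12 plus 10% FBS | compound dosing = single point, 20 µM final compound, 1% DMSO | incubation = 16-18 h cell attachment at 37 °C, then 6 h compound exposure | detection = Steady-Glo luminescence read | controls = tunicamycin 10 µg/mL and vehicle-only wells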
# Granule exo inh = blocks lytic granule exocytosis; TALL-104 LAMP-1 surface exposure, flow cytometry; cells stimulated with thapsigargin and PMA; inhibition, % at 10 µM; 360,000 tested, 0.66% active; AID 651702;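 active means inhibition above about 55%, limit read from the data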
# Mdm2 MdmX PPI = inhibitors of human Mdm2/MdmX interaction; O15151+Q00987; SaOS-2 split-luciferase Mdm2/MdmX complementation, luminescence; inhibition, % at 8 µM; 330,000 tested, 3% active; AID 485346;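 active means inhibition of at least 50% at 8 µM in the primary screen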
# Target sequence (O15151 whole entry, looked up): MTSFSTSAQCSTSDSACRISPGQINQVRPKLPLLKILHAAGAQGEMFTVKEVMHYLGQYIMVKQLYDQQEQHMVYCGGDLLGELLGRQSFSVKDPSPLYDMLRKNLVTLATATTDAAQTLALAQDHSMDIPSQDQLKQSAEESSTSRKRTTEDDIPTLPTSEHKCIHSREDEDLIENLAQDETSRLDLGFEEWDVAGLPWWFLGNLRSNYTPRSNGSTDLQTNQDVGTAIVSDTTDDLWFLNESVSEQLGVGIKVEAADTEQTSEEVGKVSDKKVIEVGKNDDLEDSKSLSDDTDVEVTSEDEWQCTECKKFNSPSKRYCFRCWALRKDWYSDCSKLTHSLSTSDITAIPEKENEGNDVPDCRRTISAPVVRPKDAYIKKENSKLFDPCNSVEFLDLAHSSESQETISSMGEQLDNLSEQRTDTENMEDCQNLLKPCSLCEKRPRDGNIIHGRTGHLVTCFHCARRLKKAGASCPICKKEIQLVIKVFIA
# Target sequence (Q00987 whole entry, looked up): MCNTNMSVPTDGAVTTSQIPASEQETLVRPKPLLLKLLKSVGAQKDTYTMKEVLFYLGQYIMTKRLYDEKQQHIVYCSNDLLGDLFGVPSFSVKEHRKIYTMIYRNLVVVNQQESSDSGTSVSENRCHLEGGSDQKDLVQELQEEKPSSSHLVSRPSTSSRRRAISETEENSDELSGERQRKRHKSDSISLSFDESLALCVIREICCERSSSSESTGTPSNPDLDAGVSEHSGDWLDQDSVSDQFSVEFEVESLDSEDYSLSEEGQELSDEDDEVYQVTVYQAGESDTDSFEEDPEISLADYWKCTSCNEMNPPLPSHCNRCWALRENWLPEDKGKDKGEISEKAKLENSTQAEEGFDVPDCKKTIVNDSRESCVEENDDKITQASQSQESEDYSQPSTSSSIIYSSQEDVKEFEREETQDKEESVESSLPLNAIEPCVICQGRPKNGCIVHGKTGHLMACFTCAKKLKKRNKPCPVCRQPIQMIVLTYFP
# CHOP UPR activ = apoptotic UPR (CHOP) activation | 330,000 tested, 0.34% active | activation, % at 10 µM | CHO-CHOP luciferase reporter, luminescence; percent of tunicamycin response over DMSO baseline;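 active means at 10 µM dose, activation of 40% or more, normalized to positive control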;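 further: 100% = tunicamycin at 10 µg/mL and 0% = DMSO alone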
#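 Test system: CHO-CHOP cells, stable luciferase reporter of PERK-eIF2a-CHOP signalling | Quantity: 500 CHO-CHOP cells per well | Buffer or medium: F12 plus 10% serum | Compound dosing: 10 µM single point, 0.5% DMSO | Schedule: 6 h compound treatment, 37 °C | Signal: Luciferase luminescence | Control set: Tunicamycin high control, DMSO low control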
# UPR CHOP confirm = apoptotic UPR (CHOP) activation, confirmed. CHO-CHOP cells, CHOP-luciferase reporter luminescence; percent of tunicamycin response, DMSO as zero. 1,000 tested, 64% active. shares compounds with CHOP UPR activ. activation, % at 10 µM; in the data active means activation above about 33%;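 further: 0% = DMSO wells and 100% = tunicamycin 10 µg/mL wells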
# An asterisk follows results filed as active; / = no result shown. Shown are actives, neighbours in structure and some others; about 4% of the full set was active somewhere.
SMILES,ABHD5 PLIN5 PPI,UPR XBP1 act,Granule exo inh,Mdm2 MdmX PPI,CHOP UPR activ,UPR CHOP confirm
CC(C)(C)N1CSC(=S)N(Cc2ccccc2)C1,1,-1,0,44,86*,82*
O=C1C(Nc2ccc(O)cc2)=C/C(=N/S(=O)(=O)c2cccs2)c2ccccc21,-4,/,57*,/,/,/
O=C(OCc1ccc(Br)cc1)c1ccncc1,5,1,-8,-1,-1,/
CCOC(=O)c1ccc(N=C2C(=S)N(c3ccc(C(=O)OCC)cc3)C(=N)N2/N=C/c2ccccc2)cc1,-21,10,3,-46,53*,37*
Cc1ccc(Nc2cc(C)nn2-c2nc(C)cc(C)n2)cc1,7,30*,2,32,79*,6
Cc1nnc2c3ccccc3c(-c3cccc4ccccc34)nn12,4,/,1,/,/,/
CC1=C/C(=N\OC(=O)/C=C/c2ccccc2)C(C)=CC1=O,6,-5,2,32,107*,41*
COc1cc2c(cc1OC)N1C(=O)CC(OCC(=O)O)C3C4CC5(CCN5C(=O)C4=O)C2C31 (centres undefined),-4,-2,-3,29,0,/
Cc1cc2sc(NC(=O)c3ccco3)nc2cc1Cl,5,-7,4,0,1,/
COC(=O)c1cc(OC)c(OC)cc1NC(=O)c1cc(-c2ccccc2)nc2ccccc12,-1,-1,0,30,2,/
Cc1cccc(C)c1NC(=O)c1sccc1SCc1cccc(C(F)(F)F)c1,4,-1,66*,19,-2,/
CCN1CCN(Cc2ccc(NC(=O)c3ccc(C)c(NC(=O)c4cncc(-c5cccs5)c4)c3)cc2C(F)(F)F)CC1,26*,/,30,/,/,/
CCn1cc([N+](=O)[O-])c(C(=O)N2N=C(c3ccc(OC)cc3OC)CC2c2ccccc2O)n1 (centres undefined),3,4,0,15,4,/
O=C1NN(c2cccc(Br)c2)C(=O)/C1=C/c1cccs1,0,17,4,-24,43*,60*
Cc1cc(C)cc(NC(=O)NCc2nnc(SCc3ccccc3)n2C)c1,-5,-1,-2,9,-2,/
Cc1ccc(NC(=O)c2ccc([N+](=O)[O-])o2)cc1S(=O)(=O)N1CCOCC1,-3,0,-3,18,82*,40*
COc1cccc(-n2c(SCC(=O)NCCC3=CCCCC3)nc3n[nH]c(C)c3c2=N)c1,/,-2,/,17,2,/
Cc1oc(-c2cccc(Cl)c2)nc1CN1CCC(C(=O)NCc2ccco2)CC1,6,3,-2,3,0,/
O=C(Nc1cccc(S(=O)(=O)N2CCCCC2)c1)c1ccc([N+](=O)[O-])o1,0,2,-1,30,55*,39*
CCSc1ccc(C(=O)Nc2cccc(C)n2)cc1[N+](=O)[O-],5,1,-2,8,-2,/
OCCN1CCN(c2nc(-c3ccccc3)c3cc(Cl)ccc3n2)CC1,19,-3,3,22,1,/
CC(=O)SC(C[N+](=O)[O-])c1cn(C(C)=O)c2ccccc12 (centres undefined),-14,0,4,21,159*,-10
COc1ccc(C2(CNC(=O)/C=C\c3ccco3)CCCC2)cc1OC,22*,0,3,-3,0,/
COc1ccc(-c2nc(SCC(=O)NC3CCCC3)c(-c3ccc(OC)cc3)[nH]2)cc1,-10,-1,-4,26,0,/
Cc1cn2nc(N)c3ccccc3c2n1,-5,-2,0,-1,41*,-1
COc1ccc2sc(-c3ccccc3OC)c(C#CCCO)c2c1,6,-2,-4,23,-2,/
COc1ccc(-c2sc3ccc(-c4ccc5c(c4)OCO5)cc3c2-c2ccc(OC)nc2)cc1,2,-2,-9,-10,1,/
Cc1cccc(C(=O)OCc2cc(=O)oc3c(C)c(C)ccc23)c1O,-2,34*,20,-30,43*,4
CC1(C)CC(=O)C2=C(C1)Oc1nc3ccccc3cc1C2C(C#N)C#N (centres undefined),18,-5,0,48,63*,34*
Cc1cc2oc(C(=O)N(Cc3ccccc3)c3ccccn3)cc(=O)c2cc1Cl,6,-4,57*,21,2,/
